Source: ChEMBL document CHEMBL1124420, “Structure-activity relationships of pyrimidine nucleosides as antiviral agents for human immunodeficiency virus type 1 in peripheral blood mononuclear cells” (J Med Chem, 1989)

Assays:
[1] = tested on: Human immunodeficiency virus 1; experiment: Antiviral activity against HIV I strain (LAV) in human peripheral blood mononuclear (PBM) cells; assay type: functional, organism-based
In short: (§1)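 Human PBM cells from normal donors, mitogen-stimulated for 3 days (10⁶ cells/mL), were infected with HIV-1 LAV at about 100 TCID₅₀/mL. Drugs at various concentrations were added about 45 min post-infection, in fungizone-free medium. On day 5, virus was pelleted from the clarified supernatant and its reverse transcriptase activity measured. EC₅₀ came from the median effect method, and active compounds were retested with different donor cells.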

[2] = Cytotoxic effect in uninfected human peripheral blood mononuclear (PBM) cells
[3] = Antiviral activity against HIV I strain (LAV) in human peripheral blood mononuclear (PBM) cells; Range is 0.081 - 0.22; assay type: functional; in short: as §1
[4] = Antiviral activity against HIV I strain (LAV) in human peripheral blood mononuclear (PBM) cells; Range is 0.66 - 1.19; assay type: functional; in short: as §1
[5] = Antiviral activity against HIV I strain (LAV) in human peripheral blood mononuclear (PBM) cells; Range is 0.056 - 1.00; assay type: functional; in short: as §1
[6] = Antiviral activity against HIV I strain (LAV) in human peripheral blood mononuclear (PBM) cells; Range is 68.3 - 79.9; assay type: functional; in short: as §1
[7] = Antiviral activity against HIV-1 in human peripheral blood mononuclear (PBM) cells; assay type: functional; conditions: read-out: ED50 (the source's name)
[8] = Antiviral activity against HIV I strain (LAV) in human peripheral blood mononuclear (PBM) cells; Range is 0.18 - 0.46; assay type: functional
[9] = tested on: Moloney murine leukemia virus; experiment: Antiviral activity against Moloney murine leukemia virus; assay type: functional; conditions: read-out: ED50 (the source's name)
[10] = Antiviral activity against HIV I strain (LAV) in human peripheral blood mononuclear (PBM) cells; Range is 0.009 - 0.04; assay type: functional; in short: as §1
[11] = Antiviral activity against HIV I strain (LAV) in human peripheral blood mononuclear (PBM) cells; Range is 0.002 - 0.009; assay type: functional; in short: as §1

Cc1cn([C@H]2C[C@H](O)[C@@H](CN=[N+]=[N-])O2)c(=O)[nH]c1=O
EC50 [1]: 8.6 µM | IC50 [2]: > 100 µM

Cc1cn([C@H]2C[C@H](I)[C@@H](CO)O2)c(=O)[nH]c1=O
EC50 [1]: 46.3 µM | IC50 [2]: > 100 µM

O=c1ccn([C@H]2CC[C@@H](CO)O2)c(=O)[nH]1
EC50 [1]: 96.8 µM

CCc1cn(C2C[C@@H](I)[C@@H](CO)O2)c(=O)[nH]c1=O (stereo partly specified)
EC50 [1]: 86 µM | IC50 [2]: > 100 µM

O=c1ccn(C2C[C@@H](I)[C@@H](CO)O2)c(=O)[nH]1 (stereo partly specified)
EC50 [1]: 12.1 µM | IC50 [2]: > 100 µM

CCCc1cn(C2C[C@@H](N=[N+]=[N-])[C@@H](CO)O2)c(=O)[nH]c1=O (stereo partly specified)
EC50 [1]: 63 µM | IC50 [2]: > 100 µM

CCc1cn(C2C[C@@H](O)[C@@H](CN)O2)c(=O)[nH]c1=O (stereo partly specified)
EC50 [1]: 94.3 µM | IC50 [2]: > 10 µM

[N-]=[N+]=N[C@@H]1CC(c2cnc(O)nc2O)O[C@@H]1CO (stereo partly specified)
EC50 [1]: > 100 µM | IC50 [2]: > 100 µM

[N-]=[N+]=N[C@H]1C[C@H](n2cc(Br)c(=O)[nH]c2=O)O[C@@H]1CO
EC50 [1]: 1.04 µM | IC50 [2]: > 100 µM

Cc1cn([C@H]2C[C@H](N=[N+]=[N-])[C@@H](CO)O2)c(=O)nc1N
EC50 [3]: 0.081 µM | IC50 [2]: > 200 µM

[N-]=[N+]=N[C@H]1C[C@H](n2ccc(N)nc2=O)O[C@@H]1CO
IC50 [2]: > 400 µM | EC50 [4]: 0.66 µM

CCc1cn([C@H]2C[C@H](N=[N+]=[N-])[C@@H](CO)O2)c(=O)[nH]c1=O
IC50 [2]: 1000 µM | EC50 [5]: 0.056 µM

CCc1cn([C@H]2CC[C@@H](CO)O2)c(=O)[nH]c1=O
EC50 [1]: 4.9 µM | IC50 [2]: > 100 µM

N[C@H]1C[C@H](n2ccc(=O)[nH]c2=O)O[C@@H]1CO
EC50 [1]: 60 µM | IC50 [2]: > 100 µM

Nc1ncc([C@H]2CC[C@@H](CO)O2)c(O)n1
EC50 [1]: > 100 µM | IC50 [2]: > 100 µM

OC[C@@H]1C=C[C@H](c2cnc(O)nc2O)O1
EC50 [1]: > 100 µM | IC50 [2]: > 100 µM

CCc1cn([C@H]2C=C[C@@H](CO)O2)c(=O)[nH]c1=O
EC50 [1]: 75.7 µM | IC50 [2]: > 100 µM

Cc1cn([C@H]2C[C@H](O)[C@@H](CN)O2)c(=O)[nH]c1=O
EC50 [1]: 77.4 µM | IC50 [2]: > 100 µM

[N-]=[N+]=N[C@@H]1CC(n2cc(I)c(=O)[nH]c2=O)O[C@@H]1CO (stereo partly specified)
EC50 [1]: 1.14 µM | IC50 [2]: > 100 µM

CCc1cn(C2C[C@@H](N)[C@@H](CO)O2)c(=O)[nH]c1=O (stereo partly specified)
EC50 [1]: 54.9 µM | IC50 [2]: > 100 µM

[N-]=[N+]=N[C@@H]1CC(n2cc(/C=C/Br)c(=O)[nH]c2=O)O[C@@H]1CO (stereo partly specified)
EC50 [1]: > 100 µM | IC50 [2]: > 100 µM

CCc1cn(C2C[C@@H](O)[C@@H](CN=[N+]=[N-])O2)c(=O)[nH]c1=O (stereo partly specified)
EC50 [1]: > 100 µM | IC50 [2]: > 100 µM

[N-]=[N+]=NC[C@H]1OC(n2ccc(=O)[nH]c2=O)C[C@H]1O (stereo partly specified)
EC50 [1]: > 100 µM | IC50 [2]: > 100 µM

NC[C@H]1OC(n2ccc(=O)[nH]c2=O)C[C@H]1O (stereo partly specified)
EC50 [1]: > 100 µM | IC50 [2]: > 100 µM

Cc1cn([C@H]2CC[C@@H](CO)O2)c(=O)[nH]c1=O
EC50 [1]: 0.17 µM | IC50 [2]: > 100 µM

O=c1ccn([C@H]2C=C[C@@H](CO)O2)c(=O)[nH]1
EC50 [6]: 68.3 µM | IC50 [2]: > 100 µM

Cc1cn([C@H]2C[C@H](N)[C@@H](CO)O2)c(=O)[nH]c1=O [3-AMINO- 3-DEOXYTHYMIDINE]
EC50 [1]: > 100 µM | IC50 [2]: > 100 µM

[N-]=[N+]=N[C@H]1C[C@H](n2ccc(=O)[nH]c2=O)O[C@@H]1CO [NAVURIDINE]
EC50 [7]: 0.178 µM | IC50 [2]: 1000 µM | EC50 [8]: 0.18 µM | EC50 [9]: 52 µM

Cc1cn([C@H]2C=C[C@@H](CO)O2)c(=O)[nH]c1=O [STAVUDINE]
EC50 [10]: 0.009 µM | IC50 [2]: 70 µM

Cc1cn([C@H]2C[C@H](N=[N+]=[N-])[C@@H](CO)O2)c(=O)[nH]c1=O [ZIDOVUDINE]
IC50 [2]: 200 µM | EC50 [11]: 0.002 µM
